From ChEMBL document CHEMBL3352173, “Optimization of pyrrolamide topoisomerase II inhibitors toward identification of an antibacterial clinical candidate (AZD5099)” (J Med Chem, 2014)
≈ marks a conversion by molar mass, not a printed value.

Key:
[1] = system: Staphylococcus aureus; assay: Antimicrobial activity against Staphylococcus aureus ARC516 by broth microdilution/CLSI method; type: functional
[2] = system: Staphylococcus aureus; assay: Antibacterial activity against methicillin-sensitive Staphylococcus aureus ARC516 infected in ip dosed neutropenic CD1 mouse thigh model assessed as decrease in bacterial viable counts treated for q24; type: functional; details: ARC516, Thigh muscle
[3] = system: Staphylococcus aureus; assay: Ratio of MIC for 2 times drug resistance selected Staphylococcus aureus ARC1692-2F to MIC for Staphylococcus aureus ARC1692; type: functional
[4] = system: Escherichia coli; assay: Antimicrobial activity against Escherichia coli tolC- by broth microdilution/CLSI method; type: functional; details: Escherichia coli; read-out: MIC
[5] = system: Staphylococcus aureus; assay: Ratio of MIC for 2 times drug resistance selected Staphylococcus aureus ARC2381-2F to MIC for Staphylococcus aureus ARC2381; type: functional
[6] = target: DNA gyrase subunit B (Staphylococcus aureus, UniProt P0A0K8); assay: Inhibition of ATPase activity of Staphylococcus aureus GyrB
In short: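 IC50 was determined against S. aureus GyrB in the routine screening assay. The enzyme concentration limits resolution below 10 nM.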

[7] = system: Staphylococcus aureus; assay: Antimicrobial activity against 2 times drug resistance selected Staphylococcus aureus ARC2381-2F by broth microdilution/CLSI method; type: functional
[8] = target: Cytochrome P450 2D6 (Homo sapiens, UniProt P10635); assay: Inhibition of human CYP2D6 at 50 uM; type: ADME
[9] = target: Cytochrome P450 2C9 (Homo sapiens, UniProt P11712); assay: Inhibition of human CYP2C9 at 50 uM; type: ADME
[10] = system: Enterococcus faecium; assay: Antimicrobial activity against vancomycin-resistant Enterococcus faecium by broth microdilution/CLSI method; type: functional
[11] = system: Streptococcus pyogenes; assay: Antimicrobial activity against Streptococcus pyogenes by broth microdilution/CLSI method; type: functional
[12] = Clearance in rat at 10 mg/kg, iv; type: ADME, organism-based; parameters: dose 10 mg/kg, route intravenous; details: in vivo
[13] = system: Staphylococcus aureus; assay: Antimicrobial activity against 2 times drug resistance selected Staphylococcus aureus ARC2381-3F by broth microdilution/CLSI method; type: functional
[14] = system: Staphylococcus aureus; assay: Antimicrobial activity against Staphylococcus aureus ARC2398 by broth microdilution/CLSI method; type: functional
[15] = target: T1, Cytochrome P450 2C8 (Homo sapiens, UniProt P10632); assay: Inhibition of human CYP2C8 at 50 uM; type: ADME
T1 sequence (P10632 whole entry): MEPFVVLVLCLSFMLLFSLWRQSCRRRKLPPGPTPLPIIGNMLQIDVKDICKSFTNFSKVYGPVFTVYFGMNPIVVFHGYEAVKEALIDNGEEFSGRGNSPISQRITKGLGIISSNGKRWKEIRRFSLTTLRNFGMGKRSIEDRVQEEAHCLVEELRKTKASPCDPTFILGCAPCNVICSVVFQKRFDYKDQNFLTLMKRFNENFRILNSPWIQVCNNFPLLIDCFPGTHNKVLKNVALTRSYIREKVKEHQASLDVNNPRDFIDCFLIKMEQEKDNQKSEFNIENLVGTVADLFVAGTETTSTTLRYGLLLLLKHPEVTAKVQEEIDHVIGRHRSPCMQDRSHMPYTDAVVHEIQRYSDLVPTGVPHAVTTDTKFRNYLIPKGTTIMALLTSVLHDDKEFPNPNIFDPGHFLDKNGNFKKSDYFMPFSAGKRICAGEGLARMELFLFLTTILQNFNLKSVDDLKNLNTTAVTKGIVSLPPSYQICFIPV

[16] = Percentage unbound in mouse plasma; type: ADME, cell-free
[17] = system: Staphylococcus aureus; assay: Ratio of MIC for 2 times drug resistance selected Staphylococcus aureus ARC516-1F to MIC for Staphylococcus aureus ARC516; type: functional
[18] = Clearance in TR-negative Wistar rat at 10 mg/kg, iv; type: ADME, organism-based; parameters: dose 10 mg/kg, route intravenous; details: in vivo
[19] = Dissociation constant, pKa of the compound; type: physicochemical
[20] = system: Staphylococcus aureus; assay: Ratio of MIC for 2 times drug resistance selected Staphylococcus aureus ARC2381-3F to MIC for Staphylococcus aureus ARC2381; type: functional
[21] = system: Staphylococcus aureus; assay: Antimicrobial activity against methicillin-sensitive Staphylococcus aureus by broth microdilution/CLSI method; type: functional; details: Staphylococcus aureus; read-out: MIC
[22] = Clearance in CD1 mouse at 10 mg/kg, iv; type: ADME, organism-based; parameters: dose 10 mg/kg, route intravenous; details: in vivo
[23] = system: Moraxella catarrhalis; assay: Antimicrobial activity against Moraxella catarrhalis by broth microdilution/CLSI method; type: functional; details: Moraxella catarrhalis; read-out: MIC
[24] = target: T2, ATP-binding cassette sub-family C member 2 (Rattus norvegicus, UniProt Q63120); assay: Inhibition of ATPase activity of rat Mrp2 assessed as inorganic phosphate
[25] = system: Escherichia coli; assay: Antimicrobial activity against wild-type Escherichia coli Eco523 by broth microdilution/CLSI method; type: functional; details: Escherichia coli, Eco523; read-out: MIC
[26] = system: Staphylococcus aureus; assay: Antimicrobial activity against Staphylococcus aureus ARC2381 by broth microdilution/CLSI method; type: functional
[27] = AUC in methicillin-sensitive Staphylococcus aureus ARC516 infected in neutropenic CD1 mouse thigh model at 30 mg/kg, ip q24; type: ADME, organism-based; parameters: dose 30 mg/kg, route intraperitoneal; details: in vivo
[28] = system: Staphylococcus aureus; assay: Ratio of MIC for 2 times drug resistance selected Staphylococcus aureus ARC516-2F to MIC for Staphylococcus aureus ARC516; type: functional
[29] = target: Cytochrome P450 2C19 (Homo sapiens, UniProt P33261); assay: Inhibition of human CYP2C19 at 50 uM; type: ADME
[30] = system: Staphylococcus aureus; assay: Antibacterial activity against methicillin-sensitive Staphylococcus aureus ARC516 infected in ip dosed neutropenic CD1 mouse thigh model assessed as decrease in bacterial viable counts after 24 hrs; type: functional, organism-based; details: Thigh muscle
[31] = target: ATP-binding cassette sub-family C member 2 (Homo sapiens, UniProt Q92887); assay: Inhibition of ATPase activity of human MRP2 assessed as inorganic phosphate
[32] = system: Staphylococcus aureus; assay: Antimicrobial activity against 2 times drug resistance selected Staphylococcus aureus ARC516-2F by broth microdilution/CLSI method; type: functional
[33] = system: Staphylococcus aureus; assay: Antimicrobial activity against Staphylococcus aureus by broth microdilution/CLSI method; type: functional
[34] = Solubility of the compound; type: physicochemical
[35] = Bioavailability in CD1 mouse at 10 mg/kg, […]; type: ADME, organism-based; details: in vivo
[36] = system: Staphylococcus aureus; assay: Ratio of MIC for 2 times drug resistance selected Staphylococcus aureus ARC2398-2F to MIC for Staphylococcus aureus ARC2398; type: functional
[37] = system: Haemophilus influenzae; assay: Antimicrobial activity against Haemophilus influenzae by broth microdilution/CLSI method; type: functional; details: Haemophilus influenzae; read-out: MIC
[38] = target: T2, ATP-binding cassette sub-family C member 2; assay: Stimulation of ATPase activity of rat Mrp2 assessed as inorganic phosphate
[39] = system: Staphylococcus aureus; assay: Ratio of MIC for 2 times drug resistance selected Staphylococcus aureus ARC2398-1F to MIC for Staphylococcus aureus ARC2398; type: functional
[40] = target: Cytochrome P450 3A4 (Homo sapiens, UniProt P08684); assay: Inhibition of human CYP3A4 at 50 uM; type: ADME
[41] = Bioavailability in dog at 10 mg/kg, iv; type: ADME, organism-based, Canis lupus familiaris; details: plasma
[42] = system: Streptococcus pneumoniae; assay: Antibacterial activity against Streptococcus pneumoniae by broth microdilution/CLSI method; type: functional; details: Streptococcus pneumoniae; read-out: MIC
[43] = system: Staphylococcus aureus; assay: Antimicrobial activity against 2 times drug resistance selected Staphylococcus aureus ARC516-1F by broth microdilution/CLSI method; type: functional
[44] = system: Staphylococcus aureus; assay: Antimicrobial activity against 2 times drug resistance selected Staphylococcus aureus ARC1692-1F by broth microdilution/CLSI method; type: functional

T2 sequence (Q63120 whole entry): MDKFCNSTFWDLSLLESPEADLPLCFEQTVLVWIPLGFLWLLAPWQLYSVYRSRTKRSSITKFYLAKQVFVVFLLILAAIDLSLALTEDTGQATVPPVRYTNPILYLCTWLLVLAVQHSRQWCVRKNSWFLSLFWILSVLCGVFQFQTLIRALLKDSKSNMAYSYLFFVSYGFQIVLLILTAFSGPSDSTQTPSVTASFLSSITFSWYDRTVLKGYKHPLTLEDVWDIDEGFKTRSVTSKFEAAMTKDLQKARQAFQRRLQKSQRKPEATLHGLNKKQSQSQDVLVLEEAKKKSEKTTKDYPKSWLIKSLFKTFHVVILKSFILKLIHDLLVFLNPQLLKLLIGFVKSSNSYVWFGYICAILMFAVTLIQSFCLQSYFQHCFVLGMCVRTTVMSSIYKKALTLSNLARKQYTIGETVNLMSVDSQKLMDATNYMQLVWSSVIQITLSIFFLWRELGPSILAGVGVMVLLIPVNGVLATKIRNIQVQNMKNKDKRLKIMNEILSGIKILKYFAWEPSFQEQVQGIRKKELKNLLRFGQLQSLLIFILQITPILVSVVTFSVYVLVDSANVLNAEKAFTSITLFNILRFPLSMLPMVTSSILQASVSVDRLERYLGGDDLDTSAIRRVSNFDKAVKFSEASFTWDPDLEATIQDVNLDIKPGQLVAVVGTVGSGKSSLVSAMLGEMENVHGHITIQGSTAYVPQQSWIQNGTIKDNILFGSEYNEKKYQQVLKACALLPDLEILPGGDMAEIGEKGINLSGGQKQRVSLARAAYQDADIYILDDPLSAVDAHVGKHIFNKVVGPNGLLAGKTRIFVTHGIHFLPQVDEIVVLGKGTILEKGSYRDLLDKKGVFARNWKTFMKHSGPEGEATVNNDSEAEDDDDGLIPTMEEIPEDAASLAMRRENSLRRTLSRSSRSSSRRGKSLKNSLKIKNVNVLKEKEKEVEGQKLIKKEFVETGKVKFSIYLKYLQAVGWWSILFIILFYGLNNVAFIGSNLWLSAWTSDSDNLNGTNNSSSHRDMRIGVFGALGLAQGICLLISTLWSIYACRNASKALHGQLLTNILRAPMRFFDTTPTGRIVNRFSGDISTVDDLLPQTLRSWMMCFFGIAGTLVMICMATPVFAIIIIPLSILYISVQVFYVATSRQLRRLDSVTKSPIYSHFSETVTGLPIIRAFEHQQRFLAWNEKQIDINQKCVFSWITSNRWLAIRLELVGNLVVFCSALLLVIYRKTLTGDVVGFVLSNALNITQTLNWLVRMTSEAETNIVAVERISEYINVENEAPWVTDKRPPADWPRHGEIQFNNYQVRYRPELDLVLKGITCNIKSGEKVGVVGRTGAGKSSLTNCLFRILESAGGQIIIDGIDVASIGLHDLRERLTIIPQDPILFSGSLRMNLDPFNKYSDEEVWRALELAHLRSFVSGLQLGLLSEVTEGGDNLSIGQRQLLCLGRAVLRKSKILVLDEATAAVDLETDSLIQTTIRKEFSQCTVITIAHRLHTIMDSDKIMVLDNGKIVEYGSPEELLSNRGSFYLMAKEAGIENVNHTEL
Cytochrome P450 2C9, sequence (P11712 whole entry): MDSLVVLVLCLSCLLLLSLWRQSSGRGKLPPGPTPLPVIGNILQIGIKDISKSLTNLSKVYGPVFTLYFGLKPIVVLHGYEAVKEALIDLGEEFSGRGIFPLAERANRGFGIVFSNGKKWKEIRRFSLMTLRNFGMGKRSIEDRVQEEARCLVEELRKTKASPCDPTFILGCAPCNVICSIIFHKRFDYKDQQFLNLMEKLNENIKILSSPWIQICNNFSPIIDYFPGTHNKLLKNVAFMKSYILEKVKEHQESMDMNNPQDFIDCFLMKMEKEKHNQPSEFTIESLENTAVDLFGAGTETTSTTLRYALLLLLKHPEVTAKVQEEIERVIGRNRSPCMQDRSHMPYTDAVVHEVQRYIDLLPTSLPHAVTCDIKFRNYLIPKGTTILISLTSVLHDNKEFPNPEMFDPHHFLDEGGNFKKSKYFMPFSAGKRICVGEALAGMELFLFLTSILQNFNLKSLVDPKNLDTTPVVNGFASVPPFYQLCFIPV
Cytochrome P450 2D6, sequence (P10635 whole entry): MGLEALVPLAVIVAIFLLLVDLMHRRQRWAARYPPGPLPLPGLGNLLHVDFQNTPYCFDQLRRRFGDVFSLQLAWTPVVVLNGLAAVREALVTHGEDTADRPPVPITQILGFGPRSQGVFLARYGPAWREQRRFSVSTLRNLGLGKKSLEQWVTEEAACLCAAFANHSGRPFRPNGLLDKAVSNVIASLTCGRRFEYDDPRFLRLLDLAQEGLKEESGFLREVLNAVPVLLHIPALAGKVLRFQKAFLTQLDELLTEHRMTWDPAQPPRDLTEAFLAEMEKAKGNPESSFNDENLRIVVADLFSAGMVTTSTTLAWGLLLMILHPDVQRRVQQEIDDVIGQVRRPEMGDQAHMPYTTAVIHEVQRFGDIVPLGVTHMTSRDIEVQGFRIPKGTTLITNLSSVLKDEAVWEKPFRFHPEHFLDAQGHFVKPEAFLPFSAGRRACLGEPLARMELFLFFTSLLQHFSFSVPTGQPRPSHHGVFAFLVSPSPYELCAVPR
ATP-binding cassette sub-family C member 2 (Homo sapiens, UniProt Q92887), sequence (Q92887 whole entry): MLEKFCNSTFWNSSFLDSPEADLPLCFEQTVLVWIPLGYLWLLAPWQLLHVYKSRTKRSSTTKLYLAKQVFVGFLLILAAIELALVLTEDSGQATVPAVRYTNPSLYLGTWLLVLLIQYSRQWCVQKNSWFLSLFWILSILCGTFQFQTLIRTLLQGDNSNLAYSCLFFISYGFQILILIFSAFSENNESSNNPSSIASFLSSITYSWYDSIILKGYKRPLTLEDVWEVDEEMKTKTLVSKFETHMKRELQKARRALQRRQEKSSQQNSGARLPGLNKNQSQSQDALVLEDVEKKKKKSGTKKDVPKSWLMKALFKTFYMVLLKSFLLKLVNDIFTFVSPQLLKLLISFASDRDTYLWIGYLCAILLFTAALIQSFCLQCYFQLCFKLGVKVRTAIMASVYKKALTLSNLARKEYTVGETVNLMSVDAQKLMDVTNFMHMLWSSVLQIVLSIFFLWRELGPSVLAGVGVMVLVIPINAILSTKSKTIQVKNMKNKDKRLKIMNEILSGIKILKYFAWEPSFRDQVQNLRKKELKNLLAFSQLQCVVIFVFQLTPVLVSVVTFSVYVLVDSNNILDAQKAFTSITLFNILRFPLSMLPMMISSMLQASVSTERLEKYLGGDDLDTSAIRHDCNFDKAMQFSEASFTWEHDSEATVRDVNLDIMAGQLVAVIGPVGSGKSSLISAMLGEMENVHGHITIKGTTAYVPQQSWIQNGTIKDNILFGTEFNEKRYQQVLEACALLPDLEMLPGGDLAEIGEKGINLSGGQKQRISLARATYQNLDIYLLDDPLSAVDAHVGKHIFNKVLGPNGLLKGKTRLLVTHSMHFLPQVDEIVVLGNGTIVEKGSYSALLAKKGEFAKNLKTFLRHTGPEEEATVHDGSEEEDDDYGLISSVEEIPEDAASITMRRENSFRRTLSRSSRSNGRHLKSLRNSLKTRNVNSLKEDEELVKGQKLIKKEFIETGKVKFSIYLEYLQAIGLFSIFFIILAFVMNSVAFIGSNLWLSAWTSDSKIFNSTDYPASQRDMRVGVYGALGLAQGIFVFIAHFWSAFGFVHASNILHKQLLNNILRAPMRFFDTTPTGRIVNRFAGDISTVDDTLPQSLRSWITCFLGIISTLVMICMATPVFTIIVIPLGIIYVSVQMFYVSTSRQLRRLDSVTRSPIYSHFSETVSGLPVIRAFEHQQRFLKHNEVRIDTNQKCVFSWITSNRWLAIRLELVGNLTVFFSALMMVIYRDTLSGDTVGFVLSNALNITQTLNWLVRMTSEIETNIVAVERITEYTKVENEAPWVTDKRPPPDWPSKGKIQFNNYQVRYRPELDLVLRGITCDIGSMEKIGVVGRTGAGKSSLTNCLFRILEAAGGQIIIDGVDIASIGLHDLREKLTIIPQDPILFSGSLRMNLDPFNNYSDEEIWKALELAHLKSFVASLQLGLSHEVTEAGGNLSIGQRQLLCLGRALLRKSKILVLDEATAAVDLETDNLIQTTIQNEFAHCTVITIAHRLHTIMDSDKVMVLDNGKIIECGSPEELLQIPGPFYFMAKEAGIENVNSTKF
Cytochrome P450 2C19, sequence (P33261 whole entry): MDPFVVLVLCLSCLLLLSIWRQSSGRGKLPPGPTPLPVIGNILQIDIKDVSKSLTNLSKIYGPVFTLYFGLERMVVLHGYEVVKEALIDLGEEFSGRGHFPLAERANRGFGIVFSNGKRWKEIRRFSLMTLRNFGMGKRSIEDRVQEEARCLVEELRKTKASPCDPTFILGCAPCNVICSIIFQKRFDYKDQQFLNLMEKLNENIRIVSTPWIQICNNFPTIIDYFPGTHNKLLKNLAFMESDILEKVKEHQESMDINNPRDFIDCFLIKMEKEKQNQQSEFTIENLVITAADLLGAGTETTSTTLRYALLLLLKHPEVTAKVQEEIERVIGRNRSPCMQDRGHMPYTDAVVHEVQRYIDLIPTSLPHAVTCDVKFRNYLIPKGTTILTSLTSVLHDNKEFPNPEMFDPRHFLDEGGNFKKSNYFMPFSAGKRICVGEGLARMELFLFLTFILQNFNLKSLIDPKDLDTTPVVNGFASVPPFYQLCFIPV
Cytochrome P450 3A4, sequence (P08684 whole entry): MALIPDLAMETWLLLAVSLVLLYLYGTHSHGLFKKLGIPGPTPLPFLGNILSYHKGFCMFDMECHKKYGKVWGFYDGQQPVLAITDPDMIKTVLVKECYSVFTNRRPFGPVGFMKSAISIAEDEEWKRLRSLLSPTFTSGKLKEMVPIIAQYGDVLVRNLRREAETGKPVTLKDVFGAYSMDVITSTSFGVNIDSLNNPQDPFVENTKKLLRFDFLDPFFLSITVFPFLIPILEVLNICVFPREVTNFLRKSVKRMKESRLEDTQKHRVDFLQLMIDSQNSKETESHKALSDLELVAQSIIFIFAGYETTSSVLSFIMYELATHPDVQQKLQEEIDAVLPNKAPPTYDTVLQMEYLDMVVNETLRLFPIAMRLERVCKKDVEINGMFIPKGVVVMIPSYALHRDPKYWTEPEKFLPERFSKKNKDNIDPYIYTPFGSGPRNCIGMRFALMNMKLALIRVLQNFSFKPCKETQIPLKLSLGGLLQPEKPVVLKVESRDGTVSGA

## COC[C@H](C)NC(=O)c1nc(N2CC[C@@H](NC(=O)c3[nH]c(C)c(Cl)c3Cl)[C@@H](OC)C2)sc1C(=O)O [AZD-5099]
[1]
  MIC: 0.016 µg/mL (≈ 0.0292 µM)
[2]
  MIC: 0.03 µg/mL (≈ 0.0547 µM)
[3]
  Ratio: 8
[4]
  MIC: 0.94 µg/mL (≈ 1.71 µM)
[5]
  Ratio: 8
[6]
  IC50: < 0.01 µM
[7]
  MIC: 0.13 µg/mL (≈ 0.237 µM)
[8]
  inhibition (INH): Not Active
[9]
  inhibition (INH): Not Active
[10]
  MIC90: 0.06 µg/mL (≈ 0.109 µM)
[11]
  MIC: 0.014 µg/mL (≈ 0.0255 µM)
[12]
  clearance: 14 mL/min/kg
[13]
  MIC: 0.13 µg/mL (≈ 0.237 µM)
[14]
  MIC: 0.03 µg/mL (≈ 0.0547 µM)
[15]
  inhibition (INH): Not Active
[16]
  fraction unbound: 0.047
[17]
  Ratio: 16
[18]
  clearance: 2.1 mL/min/kg
[19]
  pKa: 4.2
[20]
  Ratio: 8
[21]
  MIC: 0.036 µg/mL (≈ 0.0656 µM)
[22]
  clearance: 10 mL/min/kg
[23]
  MIC: < 0.008 µg/mL
[24]
  IC50: 200 µM
[25]
  MIC: 24 µg/mL (≈ 43.8 µM)
[26]
  MIC: 0.016 µg/mL (≈ 0.0292 µM)
[27]
  AUC: 116 µg·h/mL
[28]
  Ratio: 16
[29]
  inhibition (INH): Not Active
[30]
  inhibition: Dose-dependent effect
[31]
  IC50: 59 µM
[32]
  MIC: 0.25 µg/mL (≈ 0.456 µM)
[33]
  MIC90: 0.06 µg/mL (≈ 0.109 µM)
[34]
  solubility: 960 µM (≈ 527 µg/mL)
[35]
  bioavailability: 100%
[36]
  Ratio: 16
[37]
  MIC: 0.13 µg/mL (≈ 0.237 µM)
[38]
  EC50: > 200 µM
[39]
  Ratio: 16
[40]
  inhibition (INH): Not Active
[41]
  bioavailability: 96%
[42]
  MIC: 0.016 µg/mL (≈ 0.0292 µM)
[43]
  MIC: 0.25 µg/mL (≈ 0.456 µM)
[44]
  MIC: 0.5 µg/mL (≈ 0.912 µM)
